Here are results for five compounds from publication PMC5131813 (Molecular Pain, 2016).

For orientation: fraction unbound means free concentration divided by total concentration. As usually defined, the IC90 is the point of the concentration-response curve where the effect stands at 90%. For orientation: Kp means tissue or fluid exposure divided by exposure in the circulation. For orientation: clearance means the rate of elimination divided by the concentration. The low end stands for a low capacity for elimination, the high end for a high capacity for elimination.

Series [1] concerns AITC-induced licking/biting. The conditions noted are these: cited from earlier work.
The test system of series [2] is CCI, SNL, CFA. Conditions: cited from earlier work.
Series [3] addresses hTRPV4 (Homo sapiens, UniProt Q9HBA0). Put plainly: TRP channel selectivity, luminescence calcium assay in CHO cells. It is filed as cell-based. The essentials: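 A tetracycline-inducible CHO line expressing human TRPV4 plus aequorin was induced with 0.5 µg/ml tetracycline 24 h before the assay. Cells were loaded for 2 h in pH 7.2 F12 containing 30 mM HEPES, 1 mM CaCl2, 0.3% BSA and 15 µM coelenterazine. Test compound was added 2.5 min before 1 µM 4α-PDD. Luminescence was read on a CCD-camera luminometer, and IC50 was calculated.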

In series [4] the target is rat TRPV1 (Rattus norvegicus, UniProt O35433). Put plainly: TRP channel selectivity, luminescence calcium assay in CHO cells. Format: cell-based. The essentials:
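A CHO line constitutively expressing rat TRPV1 plus aequorin was used without tetracycline induction. Cells were loaded for 2 h with 15 µM coelenterazine in pH 7.2 F12 containing 30 mM HEPES. Test compound was added 2.5 min before 0.5 µM capsaicin. Luminescence was recorded by a CCD-camera luminometer, and IC50 was derived by curve fitting.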

Series [5] has as its system 40 targets including GPCRs, ion channels, and kinases. Kind of series: CEREP selectivity profiling. It is filed as binding.
The target of series [6] is T1, rTRPV3 (Rattus norvegicus, UniProt Q4QYD9).
T1 sequence (Q4QYD9 1-791): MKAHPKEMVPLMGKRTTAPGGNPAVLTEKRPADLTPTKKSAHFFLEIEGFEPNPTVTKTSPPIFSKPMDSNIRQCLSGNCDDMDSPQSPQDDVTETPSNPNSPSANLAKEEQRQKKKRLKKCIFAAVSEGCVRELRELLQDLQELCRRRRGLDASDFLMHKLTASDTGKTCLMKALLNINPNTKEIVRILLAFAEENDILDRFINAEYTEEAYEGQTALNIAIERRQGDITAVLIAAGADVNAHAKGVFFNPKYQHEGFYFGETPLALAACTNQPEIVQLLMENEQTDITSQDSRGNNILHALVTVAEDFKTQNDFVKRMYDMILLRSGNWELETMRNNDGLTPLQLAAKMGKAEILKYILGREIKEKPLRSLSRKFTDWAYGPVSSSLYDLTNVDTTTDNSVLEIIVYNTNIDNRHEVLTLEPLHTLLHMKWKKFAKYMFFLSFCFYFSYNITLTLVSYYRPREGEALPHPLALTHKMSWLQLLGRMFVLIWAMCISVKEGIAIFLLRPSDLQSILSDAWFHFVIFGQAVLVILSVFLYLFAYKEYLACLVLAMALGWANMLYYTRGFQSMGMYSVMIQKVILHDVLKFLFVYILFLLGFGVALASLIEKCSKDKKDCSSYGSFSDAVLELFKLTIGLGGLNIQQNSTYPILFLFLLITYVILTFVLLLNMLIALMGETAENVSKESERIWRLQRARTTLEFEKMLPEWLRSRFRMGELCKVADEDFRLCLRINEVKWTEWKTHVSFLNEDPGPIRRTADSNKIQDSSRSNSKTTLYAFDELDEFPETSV
Kind of series: TRP channel selectivity, luminescence calcium assay in CHO cells. Format: cell-based. Put shortly:
(§1)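 Tetracycline-inducible stable CHO lines co-expressing aequorin were induced with 0.5 µg/ml tetracycline 24 h before the assay. Cells were loaded for 2 h in pH 7.2 F12 with 30 mM HEPES and 15 µM coelenterazine. Test compound was added 2.5 min before agonist: 200 µM 2-APB for TRPV3, or 1 µM icilin or 12 °C cold buffer for TRPM8. Luminescence was read by CCD luminometer, and IC50 was fitted.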

For series [7], the target named is rTRPM8 (Rattus norvegicus, UniProt Q8R455). The description is as above. It is filed as cell-based. Put shortly: as §1
Series [8] is described as follows: Plasma protein binding by ultracentrifugation. It is filed as in vitro ADME. Conditions: male, rat. Put shortly:
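Test compound at 5 µg/mL was incubated in male rat plasma for 15 min at 37 °C, then ultracentrifuged at 16,128 × g for 3 h at 37 °C. Samples were precipitated with acetonitrile containing internal standard, dried under nitrogen, reconstituted in methanol/water 50:50 and quantified by LC-MS/MS against calibration standards. The unbound fraction was taken as measured/nominal concentration.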

The test system of series [9] is SNL-induced tactile allodynia. Kind of series: SNL-induced tactile allodynia. Format: in vivo. Conditions: rat; 1 h and 2 h. The essentials:
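Two weeks after spinal nerve ligation, rats on a metal mesh floor were tested with nine von Frey filaments at near-equal log intervals. Filaments were applied to the mid-plantar glabrous area of the injured paw, and the 50% withdrawal threshold was found by the up-down method. After a baseline reading, rats received oral vehicle, test compound (100 or 300 mg/kg) or gabapentin 200 mg/kg and were retested at 1 and 2 h. Thresholds were log-transformed before statistics.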

For series [10], the target named is human TRPA1 (Homo sapiens, UniProt O75762). Put plainly: TRPA1 activation by AITC, antagonist assay. The conditions noted are these: read-out: human TRPA1 activation by AITC IC90. Format: cell-based.
The target of series [11] is T2, TRPA1 (Rattus norvegicus, UniProt Q6RI86). Put plainly: AITC-induced licking/flinching model. It is filed as in vivo. Conditions: po, read-out: Rat AITC PD model IC90. Put shortly: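 Rats dosed p.o. at 0.3, 1, 3 or 10 mg/kg, or vehicle (1% Tween80/2% HPMC/97% water/methanesulfonic acid, pH 2.2), 60 min before intraplantar AITC (30 µl, in 0.5% Tween 80/PBS). A blinded observer counted flinches and guard/licks >3 s for 1 min post-injection. Plasma levels were measured by LC-MS/MS. IC90 came from sigmoidal fit of individual response versus plasma concentration.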

For series [12], the target named is T2, TRPA1. The conditions noted are these: 1, 3, 10, and 30 mg/kg; cited from earlier work.
For series [13], the system named is CFA-induced hypersensitivity. Kind of series: CFA-induced decreased rearing in an open field assay. It is filed as in vivo. The conditions noted are these: rat; for rearing time: 23 h after CFA, 60 min, CFA vehicle 204 ± 25 s; for effect on CFA-induced reduction in rearing: naproxen sodium 3 mg/kg, AMG0902 up to 100 mg/kg.
For series [14], the system named is open field activity in rats. Put plainly: Open field activity. Format: in vivo. The conditions noted are these: rat open field, 60 min; for effect on total distance traveled vs vehicle: AMG0902 30-300 mg/kg, gabapentin 200 mg/kg p.o. Put shortly:
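Male Sprague-Dawley rats (220–300 g) were kept on a reversed light cycle for ≥1 week and acclimated 1 h. Test compound (30, 100 or 300 mg/kg), vehicle or gabapentin 200 mg/kg p.o. (same vehicle) was given 1 h before the rat was placed in a 41×41×38 cm box with 32 photocells. Beam breaks, distance, time and stereotypic movements were logged per minute over 60 min.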

Series [15] has as its target mouse TRPA1 (Mus musculus, UniProt Q8BLA8). Kind of series: TRPA1 activation by AITC, antagonist assay. It is filed as cell-based.
The nature of series [16]: Pharmacokinetics in plasma and brain. Conditions: Sprague-Dawley, rat. It is filed as in vivo.
Series [17] concerns the target rat TRPA1 (Rattus norvegicus, UniProt Q6RI86). Put plainly: Agonist-induced TRPA1 activation in stably expressing CHO cells. Format: cell-based. The conditions noted are these: for IC50: stably expressing CHO cells.
The target of series [18] is rTRPA1 (Rattus norvegicus, UniProt Q6RI86). Kind of series: rTRPA1 agonism assay. Format: cell-based.
Series [19] addresses hTRPV1 (Homo sapiens, UniProt Q8NER1). Kind of series: TRP channel selectivity, calcium assay. It is filed as cell-based.
A short description of series [20]: Unbound plasma exposure in pharmacodynamic and pain models. Format: in vivo, rat. The essentials: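 Rats in the pain models were dosed orally with test compound in 1% Tween80/2% HPMC/97% water/methanesulfonic acid pH 2.2. Plasma drug levels were measured by LC-MS/MS after protein precipitation, using a structurally similar internal standard and calibration standards serially diluted into blank plasma from a 1 mg/mL DMSO stock.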

Series [21] deals with C-fibers. The conditions noted are these: cited from earlier work.

rat TRPA1, sequence (Q6RI86 whole entry): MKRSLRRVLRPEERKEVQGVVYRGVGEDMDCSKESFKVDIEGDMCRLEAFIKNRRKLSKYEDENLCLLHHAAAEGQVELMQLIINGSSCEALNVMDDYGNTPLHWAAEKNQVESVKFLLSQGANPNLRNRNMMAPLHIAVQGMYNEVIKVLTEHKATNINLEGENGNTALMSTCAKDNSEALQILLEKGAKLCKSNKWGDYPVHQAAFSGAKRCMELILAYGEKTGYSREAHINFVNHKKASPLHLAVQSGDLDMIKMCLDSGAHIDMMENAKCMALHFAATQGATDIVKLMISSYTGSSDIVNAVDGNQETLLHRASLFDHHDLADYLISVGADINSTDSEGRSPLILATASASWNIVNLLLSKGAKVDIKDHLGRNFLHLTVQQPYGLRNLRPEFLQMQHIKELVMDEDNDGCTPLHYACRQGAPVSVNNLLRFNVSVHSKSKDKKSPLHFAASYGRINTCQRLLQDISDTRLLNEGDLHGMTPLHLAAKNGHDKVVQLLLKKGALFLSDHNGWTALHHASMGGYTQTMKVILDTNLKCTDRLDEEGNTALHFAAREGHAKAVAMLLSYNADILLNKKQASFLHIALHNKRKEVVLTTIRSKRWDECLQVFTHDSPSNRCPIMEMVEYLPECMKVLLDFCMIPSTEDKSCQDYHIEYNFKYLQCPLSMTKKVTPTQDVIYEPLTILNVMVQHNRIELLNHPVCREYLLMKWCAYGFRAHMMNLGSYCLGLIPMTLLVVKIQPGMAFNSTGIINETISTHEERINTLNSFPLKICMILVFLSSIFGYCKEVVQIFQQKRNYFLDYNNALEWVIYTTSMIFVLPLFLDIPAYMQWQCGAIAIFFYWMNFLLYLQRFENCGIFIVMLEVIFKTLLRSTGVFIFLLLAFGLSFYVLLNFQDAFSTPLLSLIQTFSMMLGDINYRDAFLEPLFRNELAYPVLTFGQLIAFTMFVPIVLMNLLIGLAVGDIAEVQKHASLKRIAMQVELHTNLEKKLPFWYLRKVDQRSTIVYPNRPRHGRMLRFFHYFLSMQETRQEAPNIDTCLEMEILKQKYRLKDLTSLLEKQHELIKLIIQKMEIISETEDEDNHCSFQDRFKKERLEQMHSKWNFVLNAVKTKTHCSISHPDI
T2 sequence (Q6RI86 whole entry): as above
hTRPV1, sequence (Q8NER1 whole entry): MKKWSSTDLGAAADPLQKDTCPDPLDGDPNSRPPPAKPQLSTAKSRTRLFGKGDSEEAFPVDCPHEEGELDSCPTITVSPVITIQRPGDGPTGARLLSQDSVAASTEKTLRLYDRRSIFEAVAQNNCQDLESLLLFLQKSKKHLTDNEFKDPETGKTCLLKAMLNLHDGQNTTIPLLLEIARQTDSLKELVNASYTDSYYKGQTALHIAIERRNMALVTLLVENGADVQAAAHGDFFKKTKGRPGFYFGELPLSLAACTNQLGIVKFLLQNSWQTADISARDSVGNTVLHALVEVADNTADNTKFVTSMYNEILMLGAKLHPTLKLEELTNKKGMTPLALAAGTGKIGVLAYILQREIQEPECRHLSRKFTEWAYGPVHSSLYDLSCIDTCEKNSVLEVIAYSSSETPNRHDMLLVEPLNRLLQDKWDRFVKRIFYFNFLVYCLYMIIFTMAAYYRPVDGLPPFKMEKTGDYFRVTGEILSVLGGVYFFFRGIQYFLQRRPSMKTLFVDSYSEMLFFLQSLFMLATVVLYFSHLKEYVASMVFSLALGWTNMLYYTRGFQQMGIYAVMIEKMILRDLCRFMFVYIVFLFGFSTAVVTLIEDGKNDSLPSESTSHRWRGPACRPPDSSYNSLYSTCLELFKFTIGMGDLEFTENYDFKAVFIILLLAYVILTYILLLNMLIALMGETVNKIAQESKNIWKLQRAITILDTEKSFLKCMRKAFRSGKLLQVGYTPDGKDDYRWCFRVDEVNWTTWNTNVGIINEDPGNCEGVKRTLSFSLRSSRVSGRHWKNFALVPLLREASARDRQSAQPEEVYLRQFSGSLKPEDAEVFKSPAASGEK
rTRPM8, sequence (Q8R455 whole entry): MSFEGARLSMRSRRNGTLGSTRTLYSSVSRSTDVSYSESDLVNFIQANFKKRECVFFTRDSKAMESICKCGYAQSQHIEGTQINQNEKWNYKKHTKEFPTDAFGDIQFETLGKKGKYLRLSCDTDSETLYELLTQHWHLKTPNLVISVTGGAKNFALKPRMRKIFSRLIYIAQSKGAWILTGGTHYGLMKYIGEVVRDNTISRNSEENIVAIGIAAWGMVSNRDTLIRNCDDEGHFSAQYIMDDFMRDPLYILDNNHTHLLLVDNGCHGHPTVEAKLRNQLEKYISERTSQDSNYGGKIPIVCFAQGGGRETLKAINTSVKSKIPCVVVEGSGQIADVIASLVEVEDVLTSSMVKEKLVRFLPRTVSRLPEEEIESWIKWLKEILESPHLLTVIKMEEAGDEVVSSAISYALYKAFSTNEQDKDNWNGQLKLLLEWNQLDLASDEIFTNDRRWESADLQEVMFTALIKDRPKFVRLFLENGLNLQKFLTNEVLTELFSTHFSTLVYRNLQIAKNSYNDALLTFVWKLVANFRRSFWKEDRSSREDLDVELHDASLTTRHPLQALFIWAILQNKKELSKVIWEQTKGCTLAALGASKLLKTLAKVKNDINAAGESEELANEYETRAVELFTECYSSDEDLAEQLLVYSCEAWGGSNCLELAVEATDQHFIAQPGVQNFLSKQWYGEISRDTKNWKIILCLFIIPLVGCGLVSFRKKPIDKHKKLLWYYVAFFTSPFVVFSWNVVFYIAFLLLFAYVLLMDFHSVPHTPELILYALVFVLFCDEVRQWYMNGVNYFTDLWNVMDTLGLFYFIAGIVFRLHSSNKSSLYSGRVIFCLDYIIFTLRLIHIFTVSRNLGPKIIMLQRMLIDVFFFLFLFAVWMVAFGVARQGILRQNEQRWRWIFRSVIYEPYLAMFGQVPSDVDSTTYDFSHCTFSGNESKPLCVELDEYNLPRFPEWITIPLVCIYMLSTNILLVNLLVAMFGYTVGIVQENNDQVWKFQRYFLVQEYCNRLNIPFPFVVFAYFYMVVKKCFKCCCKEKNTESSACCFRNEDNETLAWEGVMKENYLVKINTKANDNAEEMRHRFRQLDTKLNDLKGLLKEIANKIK
rTRPA1, sequence (Q6RI86 whole entry): as the sequence (Q6RI86 whole entry) above
hTRPV4, sequence (Q9HBA0 whole entry): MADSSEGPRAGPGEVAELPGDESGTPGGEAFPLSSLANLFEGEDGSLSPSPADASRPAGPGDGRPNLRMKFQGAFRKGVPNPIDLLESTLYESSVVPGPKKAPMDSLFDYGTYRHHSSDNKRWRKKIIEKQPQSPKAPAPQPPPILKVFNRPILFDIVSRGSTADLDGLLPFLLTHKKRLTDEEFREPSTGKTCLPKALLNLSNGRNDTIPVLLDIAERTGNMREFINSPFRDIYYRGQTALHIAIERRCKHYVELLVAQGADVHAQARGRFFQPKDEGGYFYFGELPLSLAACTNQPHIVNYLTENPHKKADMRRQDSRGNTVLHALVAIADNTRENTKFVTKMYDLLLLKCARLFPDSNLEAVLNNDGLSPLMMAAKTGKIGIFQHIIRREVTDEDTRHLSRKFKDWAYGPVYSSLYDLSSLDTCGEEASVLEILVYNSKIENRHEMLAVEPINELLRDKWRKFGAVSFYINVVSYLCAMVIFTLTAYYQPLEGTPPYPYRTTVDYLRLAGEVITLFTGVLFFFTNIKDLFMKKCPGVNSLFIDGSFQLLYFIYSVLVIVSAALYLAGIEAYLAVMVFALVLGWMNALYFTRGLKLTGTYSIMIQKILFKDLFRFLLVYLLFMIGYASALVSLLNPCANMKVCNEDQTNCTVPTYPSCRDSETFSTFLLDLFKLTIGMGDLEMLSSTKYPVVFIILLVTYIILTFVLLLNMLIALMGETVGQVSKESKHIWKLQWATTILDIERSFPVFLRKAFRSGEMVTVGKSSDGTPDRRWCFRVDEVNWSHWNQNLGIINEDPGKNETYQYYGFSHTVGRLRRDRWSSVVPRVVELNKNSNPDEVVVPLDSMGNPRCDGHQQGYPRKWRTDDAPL
rat TRPV1, sequence (O35433 whole entry): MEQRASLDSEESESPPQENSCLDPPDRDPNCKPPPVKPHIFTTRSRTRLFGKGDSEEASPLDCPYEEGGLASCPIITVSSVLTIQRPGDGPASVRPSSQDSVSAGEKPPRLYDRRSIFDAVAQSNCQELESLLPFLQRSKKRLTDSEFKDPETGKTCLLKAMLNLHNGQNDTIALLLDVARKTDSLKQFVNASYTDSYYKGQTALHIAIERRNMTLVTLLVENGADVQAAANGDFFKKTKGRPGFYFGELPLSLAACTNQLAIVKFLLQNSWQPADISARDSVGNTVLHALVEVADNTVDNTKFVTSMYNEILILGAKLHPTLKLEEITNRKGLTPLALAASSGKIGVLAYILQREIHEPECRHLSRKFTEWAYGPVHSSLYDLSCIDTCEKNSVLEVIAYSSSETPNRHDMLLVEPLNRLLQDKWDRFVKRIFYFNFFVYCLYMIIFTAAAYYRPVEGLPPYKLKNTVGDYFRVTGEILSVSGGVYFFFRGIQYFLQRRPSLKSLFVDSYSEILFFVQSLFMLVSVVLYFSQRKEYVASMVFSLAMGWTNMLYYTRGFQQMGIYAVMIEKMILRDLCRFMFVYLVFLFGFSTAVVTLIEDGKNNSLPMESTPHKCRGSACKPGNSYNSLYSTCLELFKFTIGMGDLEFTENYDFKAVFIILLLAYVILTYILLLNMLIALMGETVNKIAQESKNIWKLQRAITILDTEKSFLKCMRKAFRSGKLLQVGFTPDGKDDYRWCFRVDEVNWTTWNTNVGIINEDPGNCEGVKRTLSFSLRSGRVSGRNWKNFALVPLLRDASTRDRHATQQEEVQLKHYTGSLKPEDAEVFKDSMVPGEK

As to `CCC(=N\O)/C(C)=C/c1ccc(F)cc1` [A-967079], the “effect on AITC-induced licking/biting in vivo” value in [1] is given as “efficiently blocks”. Also, the Efficacy entry in series [2] (CCI, SNL, CFA, MH, 62 mg/kg, p.o., ref Chen et al.[42]) was “ineffective”. Moreover, in [2] (CFA or SNL models), the “effect on von Frey-evoked tactile allodynia” value is given as “no effect”.

Turning to `Cn1cnc2ncn(Cc3nc(CCc4ccc(Cl)cc4)no3)c(=O)c21` [AMG0902, 1-((3-(4-Chlorophenethyl)-1,2,4-oxadiazol-5-yl)methyl)-7-methyl-1H-purin-6(7H)-one], the IC50 in [3] is more than 10000 nM; in series [4], more than 10000 nM; in [5] (read-out: in vitro potency at 40 targets profiled at CEREP), more than 10000 nM; in series [6] it was more than 10000 nM; in [7] it was more than 10000 nM; in series [15] it was 113 ± 77 nM. For the same compound, the IC50 in series [17] (rTRPA1 (4-ONE) IC50, 35 µM 4-ONE) is 585 ± 110 nM; in [17] (rTRPA1 (AITC) IC50, 80 µM AITC), 68 ± 38 nM; in series [17] (rTRPA1 (Methylglyoxal) IC50, 2.74 mM methylglyoxal), 151 ± 5 nM; in [17] (rTRPA1 (Osmol) IC50, 100 mOsmol hypo-osmolarity) it was 9.7 ± 2 nM; in [18], more than 25000 nM; in series [19] it was more than 10000 nM. Further, the “inhibition of specific ligand binding to each target” value in series [5] (40 targets profiled at CEREP) is given as less than 33%. Further, the fraction unbound at 15 min, 5 µg/mL in [8] was 0.29. Also, the “effect on SNL-induced mechanical allodynia” value in series [9] is given as “no significant effect”. In addition, the IC90 in series [10] came out at 186 ± 18 nM; in [11] it was 1700 nM; in [17] (CHO, read-out: IC90 against rat TRPA1), 300 nM. Also, the “effect on AITC-induced licking/flinching” value in series [12] was “dose-dependent prevention”. Moreover, the rearing time is 264 ± 52 s in series [13] (AMG0902 100 mg/kg p.o.) and 308 ± 67 s in series [14] (300 mg/kg p.o., 1 h before). Also, in series [13], the “effect on CFA-induced reduction in rearing” value is “no significant reduction”. For the same compound, in [14] (300 mg/kg p.o., 1 h before), the total distance traveled is reported as 7437 ± 900 cm. Besides, the “effect on total distance traveled vs vehicle” value in [14] was “no significant effect”. For the same compound, the partition ratio (Kp) in [16] (brain) is 0.2. Also, the clearance in [16] (male, plasma, iv, 2 mg/kg) is 41.7 mL/min/kg. Besides, the “mean unbound plasma concentration” value in series [20] (CFA Randall Selitto model, 300 mg/kg p.o.) is listed as 35 ± 11 µM; in series [20] (CFA rearing model, 100 mg/kg p.o.), 6.1 ± 2.4 µM; in series [20] (SNL model, 300 mg/kg p.o.), 8.4 µM. The “mean Cu concentration (unbound plasma)” value in [20] (open field assay, 300 mg/kg p.o.) is 12.6 ± 5.4 µM.

As for `CC(C)c1ccc(NC(=O)Cn2cnc3c2c(=O)n(C)c(=O)n3C)cc1` [HC-030031], the “effect on mechanically evoked action potential firing in C-fibers” value in series [21] was “reduced mechanically evoked action potential firing”.

Turning to `NCC1(CC(=O)O)CCCCC1` [gabapentin, reference compound], the “effect on SNL-induced mechanical allodynia” value in series [9] is “significantly reversed”. Also, in series [14], the “effect on total distance traveled vs vehicle” value is recorded as “not significantly reduced”.

Turning to `COc1ccc2cc([C@H](C)C(=O)O)ccc2c1` [naproxen, reference compound], the rearing time in series [13] (naproxen 3 mg/kg p.o.) amounted to 418 ± 49 cm. In addition, the “effect on CFA-induced reduction in rearing” value in series [13] is reported as “significant inhibition”.
